Screening data: PubChem, several laboratories
HNF4A DNA FP: change in binding of human HNF4 alpha to DNA. actives 0.3% (n = 360,000). HNF4a-FITC DNA binding, fluorescence polarization, 1 h. P41235. activity change, % at 10 µM; in the data active = activity change above about 30%, passing the limit was not always enough
Target sequence (P41235 whole entry, looked up): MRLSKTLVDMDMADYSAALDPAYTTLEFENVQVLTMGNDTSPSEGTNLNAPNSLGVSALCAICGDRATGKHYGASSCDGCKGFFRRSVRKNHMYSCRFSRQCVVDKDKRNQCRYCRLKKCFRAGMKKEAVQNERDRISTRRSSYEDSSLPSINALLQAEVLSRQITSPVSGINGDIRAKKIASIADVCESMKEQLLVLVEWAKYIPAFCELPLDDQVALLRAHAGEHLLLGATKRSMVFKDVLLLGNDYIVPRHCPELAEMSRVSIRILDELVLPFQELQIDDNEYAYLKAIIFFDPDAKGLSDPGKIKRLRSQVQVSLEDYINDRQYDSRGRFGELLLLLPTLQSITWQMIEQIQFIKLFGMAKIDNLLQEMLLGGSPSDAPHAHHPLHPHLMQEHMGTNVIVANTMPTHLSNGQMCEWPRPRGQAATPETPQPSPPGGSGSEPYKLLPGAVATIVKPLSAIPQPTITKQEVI
Pemphigus Ab inh: inhibitors of pemphigus antibody binding to human desmoglein-3 | DSG3-coupled beads, scFv-anti-DSG3-GFP binding, flow cytometry; stronger effect = lower value | binding (percent of control), % at 10 µM | actives 0.48% (n = 310,000);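 active = binding more than 3 SD below its plate's average and above zero; inconclusive = below that plate limit but binding exactly zero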;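 note: hits lower antibody fragment binding to DSG3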
SENP1 inh: blocks the human SENP1 SUMO protease catalytic domain; Q9P0U3; actives 0.21% (n = 360,000); recombinant SENP1 catalytic domain, CyPet-SUMO1-YPet FRET cleavage; inhibition, % at 10 µM;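 active = inhibition at least 30% at 10 µM, raw YFP signal under a set limit, fluorescence ratio 0.5 to 1.5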;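 note: 0% = enzyme with DMSO and 100% = no enzyme wells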
Target sequence (Q9P0U3 419-644 limits assumed): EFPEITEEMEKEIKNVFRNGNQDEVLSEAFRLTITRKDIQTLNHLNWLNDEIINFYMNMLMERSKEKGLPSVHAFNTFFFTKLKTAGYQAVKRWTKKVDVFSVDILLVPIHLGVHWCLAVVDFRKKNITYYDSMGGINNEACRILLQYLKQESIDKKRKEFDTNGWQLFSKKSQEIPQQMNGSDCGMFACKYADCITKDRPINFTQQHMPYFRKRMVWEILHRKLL
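Compound: 10 µM single point, 0.5% DMSO; Test system: hSENP1 catalytic domain, recombinant; Timing: 50 min reaction at room temperature; Technique: FRET, CFP and YFP emission; Control set: no-enzyme wells low, DMSO-plus-enzyme wells high control.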
Myeloid diff MLP: myeloid differentiation induction; ER-HoxA9 myeloid progenitors, lysozyme-GFP differentiation, flow cytometry; calls only at 10 µM; actives 1% (n = 360,000);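 active = normalized GFP-positive differentiation at or above the plate's own cutoff, the solvent-only control mean plus 3 SD; inconclusive = no clear call, values can overlap the other calls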;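 note: cells exposed to compound for four days before flow analysis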
Cardio protect: modulators protecting cardiomyocytes from myocardial damage. H9c2 cardiomyocytes, H2O2 injury protection, ATPLite, 2 h. protection from H2O2 cell death, % at 20 µM. actives 0.63% (n = 360,000). AID 588492;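 active = compounds giving at least 50% protection of heart cells from peroxide-induced death in the single-dose screen, raw or plate-pattern-corrected value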;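 note: 0% = DMSO wells with peroxide and 100% = DMSO wells without peroxide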
Granule exo inh: lytic granule exocytosis inhibition; TALL-104 LAMP-1 surface exposure, flow cytometry; cells stimulated with thapsigargin and PMA; inhibition, % at 10 µM; actives 0.66% (n = 360,000);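 active = inhibition above about 55%, limit read from the data; inconclusive = no clear call, values can overlap the other calls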
* hit, by the source's call; i = inactive; ? = inconclusive; / = no result shown; + = active, no number. An excerpt weighted towards active compounds, which were near 3% of everything screened.

SMILES | HNF4A DNA FP | Pemphigus Ab inh | SENP1 inh | Myeloid diff MLP | Cardio protect | Granule exo inh
CCCN1C(=O)/C(=C/c2c(NCCCOCC)nc3c(C)cccn3c2=O)SC1=S | 50.2* | 144.0 | 90.8 | + | 2.8 | -2.0
CC(C)c1ccccc1NC(=S)NN(Cc1ccccc1)c1ccccc1 | 3.0 | 104.9 | 2.1 | i | -3.1 | -2.4
N=c1c2c3c(sc2nc2n1CCC2)CCCC3 | -2.2 | 99.6 | 0.4 | i | -0.4 | -5.1
O=C(Nc1nnc(-c2cccs2)o1)c1cccc(F)c1 | -2.5 | 102.1 | 0.0 | i | 14.2 | -3.6
CN(NC1OC(=O)c2ccccc21)c1ccc(C(F)(F)F)cc1[N+](=O)[O-] (centres undefined) | 4.8 | 83.8* | 2.9 | i | 1.5 | -12.9
COc1ccc(C(=O)Nc2cccc(NC(=O)c3ccc(OC)c(OC)c3)n2)cc1OC | 0.0 | 101.3 | 0.1 | i | 53.5* | -1.6
CN(CCOC(=O)/C=C/c1ccco1)Cc1ccccc1 | -15.2 | 98.8 | -4.8 | i | -11.3 | 7.5
CC(C)(C)OC(=O)N1CCC(c2c(C(=O)NCC3CCN(C4CCCC4)C3)cnn2-c2ccccc2Cl)CC1 (centres undefined) | 0.3 | 113.6 | -11.1 | i | -1.2 | 21.0
COc1ccccc1/C=C/C=C(\C#N)C(=O)NC(C)c1ccccc1 (centres undefined) | -0.8 | 117.9 | -25.7 | i | 1.7 | 76.9*
CSc1ccc(-c2cccc3nncn23)cc1 | 0.2 | / | 2.1 | i | 8.3 | -0.7
CC(=O)N(CCN(C(C)=O)c1ccccc1)c1ccccc1 | 4.7 | 104.0 | -0.3 | i | 5.7 | -0.7
C/C(=N\NC(N)=S)C1=CCC2C3CC[C@H]4CC(O)CC[C@]4(C)C3CC[C@]12C (some centres undefined) | -2.4 | 100.1 | 3.6 | ? | -18.8 | 55.6*
CCCCc1ccc(S(=O)(=O)NC2CCS(=O)(=O)C2)cc1 (centres undefined) | 2.4 | / | 1.3 | i | -6.8 | -9.2
CCN(CCO)c1ccc(N=Nc2cc(C)[nH]n2)cc1 | 47.0* | 120.4 | 18.3 | i | -25.8 | -2.5
CC1CC(C)CN(S(=O)(=O)c2ccc(C(=O)N3CCCC3)cc2)C1 (centres undefined) | -1.1 | 107.6 | 2.7 | + | 2.5 | 1.1
COc1ccc2cc(CN(CC3COCCO3)S(=O)(=O)c3ccc(Cl)cc3)c(=O)[nH]c2c1 (centres undefined) | 0.0 | 111.1 | 1.2 | i | 9.7 | -3.1
COc1cc(/C=C/c2sc3ccccc3[n+]2CCCS(=O)(=O)[O-])ccc1O | 86.7* | 100.4 | 66.6 | i | -9.7 | -3.5
Cc1cc(O)c(C(C)C)cc1C1(c2cc(C(C)C)c(O)cc2C)OC(=O)c2ccccc21 | -0.4 | 103.9 | -0.2 | i | -16.9 | 88.3*
CC(C)c1ccc(N(CC(=O)NC(C)(C)C)C(=O)CCC(=O)Nc2nccs2)cc1 | 0.1 | 95.6 | 0.6 | i | 4.2 | -16.1
CCC(=O)OCCNc1cc(Sc2nccn2C)c2nonc2c1[N+](=O)[O-] | 0.1 | 102.1 | -22.7 | / | -19.7 | 7.4
N#Cc1ccc(Oc2ncccn2)cc1 | 3.4 | 112.8 | -1.4 | i | 0.5 | -4.6
CN(C)c1cc[n+](CC(=O)c2cccs2)cc1 | 3.2 | 93.6 | -0.2 | + | 2.0 | -2.4
COc1cc(OC)cc(-c2sc3ccc(OC)cc3c2-c2ccc(OCCN3CCCCC3)cc2)c1 | -0.6 | 103.2 | 3.2 | i | -22.8 | 17.1
Cc1cc(C)cc(OCc2ccc(C(=O)NN)o2)c1 | -1.6 | / | 0.0 | + | 6.1 | -1.5
COc1ccc(-c2oc3c(OC)c(OC)c(OC)c(O)c3c(=O)c2OC)cc1OC | -0.9 | 92.8 | 22.5 | i | 72.0* | -2.0
SMILES | HNF4A DNA FP | Pemphigus Ab inh | SENP1 inh | Myeloid diff MLP | Cardio protect | Granule exo inh
COC(=O)c1c(C(=O)OC)c(-c2cccc(Cl)c2)n2c1CS(=O)(=O)C2 | 1.8 | 102.8 | 1.0 | + | 0.8 | -5.6
N#CC(C#N)=C1c2cc(S(=O)(=O)NCCO)ccc2-c2ccc(S(=O)(=O)NCCO)cc21 | -7.6 | 107.0 | 32.9* | i | 1.1 | -0.8
CCOCC(O)CNc1ccccc1 (centres undefined) | 0.7 | 104.5 | 3.0 | i | 1.6 | -6.9
NC(=O)Cn1c(=O)n(C2CCCCC2)c(=O)c2c3c(sc21)CCCCC3 | -0.1 | 90.9 | 2.1 | i | -0.5 | -3.7
CCN1CCN(C(=O)CCc2nc3ccccc3c(=O)[nH]2)CC1 | -3.2 | 111.2 | -9.4 | i | 49.8 | 2.2
C=CCNC(=O)c1ccc(NC(=O)C2=CSCCO2)cc1 | 2.4 | 108.0 | 2.4 | i | 1.3 | -1.9
O=[N+]([O-])c1ccc(N/N=C/c2c[nH]c3ccccc23)cc1 | 77.8* | 111.7 | -22.8 | + | -19.5 | 9.8
C=CCNc1ncnc2c1ncn2[C@H]1CN(Cc2cccs2)C[C@@H](CO)O1 | -1.2 | / | 0.6 | i | 1.2 | 4.8
COc1cc2c(cc1OC)C(c1ccc(-c3cc(Cl)ccc3Cl)o1)=NCC2 | 37.8* | 95.2 | -37.0 | + | 12.5 | 5.8
CCOC(=O)c1cnc(N2CCN(C(=O)OCC)CC2)[nH]c1=O | -4.0 | 103.1 | -0.1 | i | 5.5 | -4.2
O=C(Cc1ccc(Cl)cc1)Nc1ccc(NC(=O)c2ccccc2)cc1 | 5.5 | 82.8 | 2.2 | i | -7.8 | 1.5
COc1ccc(-c2csc(/C(C#N)=C\c3ccc(O)c([N+](=O)[O-])c3)n2)cc1OC | -0.9 | 80.8 | 14.2 | i | -17.2 | 93.0*
O=C(c1cccs1)N1CCN(Cc2cn[nH]c2-c2ccc(F)cc2F)CC1 | -3.4 | / | 1.9 | ? | -4.3 | 17.9
N#C/C(=C/C1=C(N2CCOCC2)C(=C/c2ccc(Cl)cc2)/CC1)C(=O)Nc1ccccc1F | 26.8 | 106.5 | -3.8 | + | 0.0 | 0.1
O=C(O)CS(=O)(=O)c1ccc(C(F)(F)F)cn1 | 3.5 | 104.9 | 0.4 | + | 6.8 | -0.8
O=[N+]([O-])c1ccc(Nc2nc(N/N=C/c3cccc(F)c3)nc(N3CCCC3)n2)cc1 | 2.0 | 91.0 | 1.2 | i | 83.5* | 2.3
CCc1cccc2cc3c(N)c(C(=O)Nc4ccc(S(=O)(=O)N5CCCC5)cc4)sc3nc12 | 13.1 | 113.5 | -26.1 | + | 5.3 | -5.4
C=CCOc1ccc(C(=O)Nc2ncn[nH]2)cc1 | 2.9 | 159.6 | 2.1 | i | 0.4 | -2.1
COc1cc(/C=C/C(=O)O)cc(S(=O)(=O)NCCCC(=O)O)c1OC | 0.1 | 100.6 | 2.7 | i | -3.0 | 2.3
CC1CC(C)CN(C(=O)COC(=O)COc2ccccc2C#N)C1 (centres undefined) | -4.5 | 97.5 | 4.8 | i | 7.6 | 0.7
Cc1cccc(N(C)C(=O)c2cc(S(=O)(=O)N3CCc4ccccc43)cn2C)c1 | -8.6 | 102.9 | -0.4 | + | -5.0 | -0.7
O=C(N/N=C\c1cc(Cl)ccc1O)c1ccc(S(=O)(=O)N2CCCCC2)cc1 | -3.6 | 114.8 | 51.0* | ? | 62.8* | -5.4
